According to ChEMBL document CHEMBL3758106, “Antitumor Activity of Americanin A Isolated from the Seeds of Phytolacca americana by Regulating the ATM/ATR Signaling Pathway and the Skp2-p27 Axis in Human Colon Cancer Cells” (J Nat Prod, 2015):
Activity calls are given as the source filed them. The calls are words filed in the database; no cut-off is given here.

Key:
HCT-116 [1] = test: Induction of cell cycle arrest in human HCT116 cells assessed as accumulation at G0/G1 phase at 30 uM after 48 hrs by propidium iodide staining-based flow cytometric analysis in presence of RNase A (reference value: 54.3%); format: functional
HCT-116 [2] = test: Induction of cell cycle arrest in human HCT116 cells assessed as accumulation at G2/M phase at 30 uM after 48 hrs by propidium iodide staining-based flow cytometric analysis in presence of RNase A (reference value: 19.7%); format: functional
HCT-116 [3] = test: Induction of apoptosis in human HCT116 cells assessed as dead cells at 15 uM after 48 hrs by annexin V-FITC/propidium iodide staining-based flow cytometric analysis (reference value: 2%); format: functional
HCT-116 [4] = test: Induction of apoptosis in human HCT116 cells assessed as decrease in Bcl2 expression at 7.5 to 30 uM after 48 hrs by Western blot analysis; format: functional, cell-based
Summary of the method: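 HCT116 cells exposed 48 h; Western blot of RIPA lysates (BCA quantification, SDS-PAGE, PVDF, overnight primary antibodies at 4 °C, HRP secondary, ECL).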

HCT-116 [5] = test: Induction of reactive oxygen species in human HCT116 cells at 30 uM after 48 hrs by DCFH-DA staining-based flow cytometric analysis in presence of NAC (reference value: 5.1%); format: functional
Summary of the method: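 HCT116 cells seeded overnight, then exposed to test compounds, alone or with NAC, for 48 h in complete medium. Loaded with 20 μM DCFH-DA for 30 min; intracellular ROS in 20 000 cells per group read by flow cytometry as histograms.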

HCT-116 [6] = test: Induction of apoptosis in human HCT116 cells assessed as cleaved caspase 3 level at 30 uM up to 24 hrs by Western blot analysis in presence of NAC; format: functional, cell-based
HCT-116 [7] = test: Induction of cell cycle arrest in human HCT116 cells assessed as accumulation at S phase at 30 uM after 24 hrs by propidium iodide staining-based flow cytometric analysis in presence of RNase A (reference value: 13.4%); format: functional
[8] = Upregulation of phosphorylated H2A.X expression at Ser139 in human HCT116 cells at 7.5 to 30 uM after 24 hrs by Western blot analysis; format: functional, cell-based; conditions: HCT-116
HCT-116 [9] = test: Reduction in histone H3 Lys9 acetylation in human HCT116 cells at 7.5 to 30 uM after 24 hrs by Western blot analysis; format: functional, cell-based
[10] = Downregulation of ATM expression in human HCT116 cells at 30 uM after 1 hr by Western blot analysis; format: functional, cell-based; conditions: HCT-116, TDE = time-dependent effect
Summary of the method: (§1)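 HCT116 cells exposed for 1 h in complete medium; RIPA lysates quantified by BCA, equal protein separated on 8–13% SDS-PAGE, transferred to PVDF, probed with primary antibodies overnight at 4 °C and HRP secondaries, chemiluminescence read-out.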

[11] = Downregulation of ATR expression in human HCT116 cells at 30 uM after 1 hr by Western blot analysis; format: functional, cell-based; conditions: HCT-116, TDE = time-dependent effect; summary of the method: as §1
[12] = Downregulation of phosphorylated ATR expression in human HCT116 cells at 30 uM after 1 hr by Western blot analysis; format: functional, cell-based; conditions: HCT-116, TDE = time-dependent effect; summary of the method: as §1
[13] = molecular target: Serine-protein kinase ATM/ATR (Homo sapiens) (UniProt Q13315+Q13535); test: Activation of ATM/ATR in human HCT116 cells assessed as downregulation of cdc25C level after 24 hrs by Western blot analysis; format: cell-based; conditions: HCT-116
Summary of the method: (§2)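 HCT116 cells exposed 24 h in complete medium; lysed in RIPA buffer (pH 8.0), protein by BCA, equal loads run on 8–13% SDS-PAGE, PVDF transfer, blocked in 5% BSA/TBST, primary antibodies overnight at 4 °C, HRP secondaries 2 h RT, ECL detection; β-actin as loading control.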

[14] = molecular target: Tumour suppressor p53/oncoprotein Mdm2 (Homo sapiens) (UniProt P04637+Q00987); test: Inhibition of MDM2/P53 protein interaction in human HCT116 cells assessed as stabilization of p53 at 7.5 to 30 uM after 24 hrs by western blot analysis; format: cell-based; conditions: HCT-116
[15] = Decrease in Skp2 expression in human HCT116 cells at 7.5 to 30 uM after 24 hrs by western blot analysis; format: functional, cell-based; conditions: HCT-116; summary of the method: as §2
[16] = Decrease in SCF E3 expression in human HCT116 cells at 7.5 to 30 uM after 24 hrs by western blot analysis; format: functional, cell-based; conditions: HCT-116; summary of the method: as §2
HCT-116 [17] = test: Increase in Cul-1 expression in human HCT116 cells after 24 hrs by western blot analysis; format: functional, cell-based; summary of the method: as §2
[18] = Decrease in Skp1 expression in human HCT116 cells at 7.5 to 30 uM after 24 hrs by western blot analysis; format: functional, cell-based; conditions: HCT-116; summary of the method: as §2
[19] = molecular target: Cullin-1/S-phase kinase-associated protein 1 (Homo sapiens) (UniProt Q13616+P63208); test: Inhibition of Cul-1/Skp1 protein interaction in human HCT116 cells after 24 hrs by immunoprecipitation assay; format: cell-based; conditions: HCT-116
Summary of the method: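 Protein measured by Bradford, equal amounts pulled down with anti-Cul-1 antibody on Protein G sepharose at 4 °C. Eluates boiled in Laemmli buffer with 2-mercaptoethanol and probed by Western blot.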

HCT-116 [20] = test: Induction of cell cycle arrest in human HCT116 cells assessed as accumulation at S phase at 7.5 uM after 48 hrs by propidium iodide staining-based flow cytometric analysis in presence of RNase A (reference value: 16.2%); format: functional
K562 = test: Antiproliferative activity against human K562 cells after 24 to 72 hrs by SRB assay; format: functional, cell-based
Summary of the method: (§3)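 Cells grown in 96-well plates (RPMI 1640; MRC-5 in MEM, 10% FBS, antibiotics) with compound […]; fixed in 10% TCA 30 min at 4 °C, stained 0.4% SRB in 1% acetic acid 1 h, dye dissolved in 10 mM Tris pH 10.0, A515 read; viability as % of solvent control, IC50 by nonlinear regression; mean of three independent experiments.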

MRC5 = test: Cytotoxicity against human MRC5 cells after 24 to 72 hrs by SRB assay; format: cell-based; summary of the method: as §3
Mus musculus = test: Upregulation of p21 in human HCT116 cells xenografted in nude mouse at 5 to 10 mg/kg, ip administered 3 times per week measured on day 41 by Western blot analysis; format: functional, organism-based; conditions: HCT-116
Summary of the method: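 HCT116 xenografts in nude mice dosed ip at 5 or 10 mg/kg three times weekly to day 41. Portions of the excised frozen tumors were thawed on ice, homogenized in complete lysis buffer, protein quantified by Bradford, and p21, p27 and Skp2 assessed by Western blot with β-actin as internal control.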

HCT-116 [21] = test: Induction of cell cycle arrest in human HCT116 cells assessed as accumulation at G2/M phase at 7.5 uM after 24 hrs by propidium iodide staining-based flow cytometric analysis in presence of RNase A (reference value: 20.6%); format: functional
HCT-116 [22] = test: Induction of cell cycle arrest in human HCT116 cells assessed as accumulation at S phase at 15 uM after 24 hrs by propidium iodide staining-based flow cytometric analysis in presence of RNase A (reference value: 13.4%); format: functional

Sequence of Cullin-1/S-phase kinase-associated protein 1 (Homo sapiens) (P63208 whole entry, looked up): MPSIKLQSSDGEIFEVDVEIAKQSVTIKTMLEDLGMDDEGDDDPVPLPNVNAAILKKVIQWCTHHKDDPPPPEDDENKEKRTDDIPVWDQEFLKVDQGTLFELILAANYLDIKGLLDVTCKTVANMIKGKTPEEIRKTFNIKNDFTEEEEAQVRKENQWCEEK
Sequence of Cullin-1/S-phase kinase-associated protein 1 (Homo sapiens) (Q13616 whole entry, looked up): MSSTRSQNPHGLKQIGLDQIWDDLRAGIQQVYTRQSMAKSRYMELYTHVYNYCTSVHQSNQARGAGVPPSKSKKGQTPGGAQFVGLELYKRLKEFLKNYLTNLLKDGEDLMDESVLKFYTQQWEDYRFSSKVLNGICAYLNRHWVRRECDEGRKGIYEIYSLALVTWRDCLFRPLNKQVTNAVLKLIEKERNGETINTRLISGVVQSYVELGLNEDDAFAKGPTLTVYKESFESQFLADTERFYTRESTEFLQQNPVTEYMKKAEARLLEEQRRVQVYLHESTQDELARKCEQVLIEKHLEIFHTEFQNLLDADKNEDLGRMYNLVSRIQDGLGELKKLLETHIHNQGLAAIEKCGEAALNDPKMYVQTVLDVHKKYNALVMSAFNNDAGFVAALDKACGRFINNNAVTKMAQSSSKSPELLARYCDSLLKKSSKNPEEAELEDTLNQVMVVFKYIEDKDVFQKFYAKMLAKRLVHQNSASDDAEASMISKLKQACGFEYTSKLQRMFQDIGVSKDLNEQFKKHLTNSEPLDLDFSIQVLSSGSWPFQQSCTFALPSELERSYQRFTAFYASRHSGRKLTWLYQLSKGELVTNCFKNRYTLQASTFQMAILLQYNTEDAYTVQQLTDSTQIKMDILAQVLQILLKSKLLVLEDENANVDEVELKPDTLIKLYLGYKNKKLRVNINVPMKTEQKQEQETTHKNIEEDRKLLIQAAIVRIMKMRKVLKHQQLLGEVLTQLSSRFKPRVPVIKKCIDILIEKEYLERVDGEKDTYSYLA
Sequence of Tumour suppressor p53/oncoprotein Mdm2 (Homo sapiens) (P04637 whole entry, looked up): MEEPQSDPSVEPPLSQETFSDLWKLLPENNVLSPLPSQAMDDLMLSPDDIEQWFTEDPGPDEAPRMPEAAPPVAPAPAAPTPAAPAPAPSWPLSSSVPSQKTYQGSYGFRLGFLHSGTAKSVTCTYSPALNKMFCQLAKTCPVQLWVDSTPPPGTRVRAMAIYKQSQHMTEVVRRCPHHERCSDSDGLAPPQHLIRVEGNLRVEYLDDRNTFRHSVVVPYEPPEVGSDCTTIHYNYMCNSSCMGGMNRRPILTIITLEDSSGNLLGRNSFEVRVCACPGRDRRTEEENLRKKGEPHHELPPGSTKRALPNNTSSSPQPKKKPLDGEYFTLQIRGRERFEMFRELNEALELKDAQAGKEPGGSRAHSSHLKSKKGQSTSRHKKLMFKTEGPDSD
Sequence of Tumour suppressor p53/oncoprotein Mdm2 (Homo sapiens) (Q00987 whole entry, looked up): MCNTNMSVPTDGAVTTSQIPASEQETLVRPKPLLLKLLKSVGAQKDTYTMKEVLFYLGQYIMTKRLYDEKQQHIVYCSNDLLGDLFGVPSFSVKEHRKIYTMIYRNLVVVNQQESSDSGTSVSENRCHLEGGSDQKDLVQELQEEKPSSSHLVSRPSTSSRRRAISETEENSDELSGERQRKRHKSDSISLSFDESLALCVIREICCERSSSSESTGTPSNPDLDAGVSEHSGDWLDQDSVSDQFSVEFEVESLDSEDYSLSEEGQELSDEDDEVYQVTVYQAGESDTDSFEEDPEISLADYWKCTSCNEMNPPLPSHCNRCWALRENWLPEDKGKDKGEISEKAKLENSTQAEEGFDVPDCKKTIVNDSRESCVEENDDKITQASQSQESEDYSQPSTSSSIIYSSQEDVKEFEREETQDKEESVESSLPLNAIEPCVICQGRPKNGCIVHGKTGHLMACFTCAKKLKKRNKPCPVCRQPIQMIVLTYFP

## O=C/C=C/c1ccc2c(c1)O[C@@H](CO)[C@H](c1ccc(O)c(O)c1)O2 [AMERICANIN A]
HCT-116 [1]
  Activity: 16.4%
HCT-116 [2]
  Activity: 19%
HCT-116 [3]
  Activity: 0.4%
HCT-116 [4]
  Activity: Active
HCT-116 [5]
  Activity: 9.9%
HCT-116 [6]
  Activity: inactive
HCT-116 [7]
  Activity: 18.4%
[8]
  Activity: Active
HCT-116 [9]
  Activity: Active
[10]
  Activity: tde
[11]
  Activity: tde
[12]
  Activity: tde
[13]
  Activity: Dose-dependent effect
[14]
  inhibition: Active
[15]
  Activity: Active
[16]
  Activity: Active
HCT-116 [17]
  Activity: Active
[18]
  Activity: Active
[19]
  inhibition: inactive
HCT-116 [20]
  Activity: 13.5%
K562
  IC50: 12.9 µM
MRC5
  IC50: > 100 µM
Mus musculus
  Activity: Active
HCT-116 [21]
  Activity: 27.5%
HCT-116 [22]
  Activity: 17.9%
